Assay results reported in ChEMBL document CHEMBL3817747 (J Med Chem, 2016).

How the values were obtained:
[1] = Cytotoxicity against MDCK cells after 48 hrs by CellTiter 96 AQueous Non-Radioactive cell proliferation assay; format: cell-based, Canis lupus familiaris; settings: dog
Procedure, shortened: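 MDCK cells (1 × 10^5 cells/mL) exposed to inhibitor without virus, same steps as the antiviral assay: 48 h at 37 °C, 5% CO2, viability by MTS-type reagent, absorbance at 490 nm. CC50 is the 50% cytotoxic concentration. Highest concentration tested was 100 μM.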

[2] = Prodrug conversion in rabbit serum assessed as formation of (3R,4R)-[3-((S)-1-Acetamido-2-ethylbutyl)-4-guanidinocyclopent-1-en-1-yl]phosphonic acid at 1 mM at 37 degC after 24 to 96 hrs by HPLC/ESI-HRMS analysis; format: ADME, Oryctolagus cuniculus; settings: 1000 µM

SMILES | CC50 at 48 h [1] | Drug metabolism [2]
CCCCCCOP(=O)(O)C1=C[C@@H]([C@@H](NC(C)=O)C(CC)CC)[C@H](NC(=N)N)C1 | > 100 µM | 
CCC(CC)O[C@@H]1C=C(C(=O)O)C[C@H](N)[C@H]1NC(C)=O [OSELTAMIVIR CARBOXYLATE] | > 100 µM | 
CCC(CC)[C@H](NC(C)=O)[C@@H]1[C@H](O)[C@@H](C(=O)O)C[C@H]1NC(=N)N [PERAMIVIR ANHYDROUS] | > 100 µM | 
CC(=O)N[C@H]1[C@H]([C@H](O)[C@H](O)CO)OC(C(=O)O)=C[C@@H]1NC(=N)N [ZANAMIVIR] | > 100 µM | 
CCOP(=O)(O)[C@@H]1C[C@@H]([C@@H](NC(C)=O)C(CC)CC)[C@H](NC(=N)N)C1 | > 100 µM | 
CCOP(=O)(O)C1=C[C@@H]([C@@H](NC(C)=O)C(CC)CC)[C@H](NC(=N)N)C1 | > 100 µM | metabolite_notdetected
CCC(CC)[C@H](NC(C)=O)[C@@H]1[C@H](O)[C@@H](P(=O)(O)O)C[C@H]1NC(=N)N | > 100 µM | 
CCCCCCOP(=O)(O)[C@@H]1C[C@@H]([C@@H](NC(C)=O)C(CC)CC)[C@H](NC(=N)N)C1 | > 100 µM | 
CCC(CC)[C@H](NC(C)=O)[C@@H]1C=C(P(=O)(O)O)C[C@H]1NC(=N)N | > 100 µM | 
CCC(CC)[C@H](NC(C)=O)[C@@H]1C[C@@H](P(=O)(O)O)C[C@H]1NC(=N)N | > 100 µM | 
CCCCCCOP(=O)(O)[C@H]1C[C@@H](NC(=N)N)[C@H]([C@@H](NC(C)=O)C(CC)CC)[C@@H]1O | > 100 µM | 
CCOP(=O)(O)[C@H]1C[C@@H](NC(=N)N)[C@H]([C@@H](NC(C)=O)C(CC)CC)[C@@H]1O | > 100 µM | 
